Screening data as filed in PubChem BioAssay.
Shown are actives, neighbours in structure and some others; about 4.7% of the full set was active somewhere.
MC4R antag cAMP = antagonists of human melanocortin 4 receptor (MC4R) | MC4R-expressing cells, MTII-stimulated cAMP, LANCE TR-FRET | 360,000 compounds, 0.48% hits | inhibition, % at 6.5 µM;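 active = inhibition above its plate's cutoff, the mean of tested wells on that plate plus 3 SD, cut at about 29% in these data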;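 also: 0% = Melanotan II alone and 100% = Melanotan II plus saturating MCL0020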
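Material: U2OS-MC4R stable cell line | Reagent: Melanotan II challenge after compound preincubation | Doses: One concentration, 6.5 µM nominal | Incubation: 30-min compound preincubation, 1-h Melanotan II challenge, 1-h detection, room temperature | Signal: TR-FRET cAMP assay | Replicates: One well per compound, no replicates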
GAA850 FXN act = activators of GAA850 frataxin (FXN) promoter; HEK293 lucGAA850 FXN promoter luciferase reporter, 24 h; percent of 10 µM SAHA response; activation, % at 6 µM; 360,000 compounds, 0.56% hits;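 active = activation above the average of all compounds screened plus 3 SD, cutoff fixed separately per campaign, cut at about 7.5% in these data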;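 also: 0% = DMSO wells and 100% = 10 µM SAHA wells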
AHR act = human AHR activation. P35869. AHR-responsive luciferase reporter cells, luminescence. activation, % at 5 µM. 320,000 compounds, 2.5% hits; in the data active = activation above about 47%;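 also: 0% = vehicle wells and 100% = reference agonist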
Target sequence (P35869 whole entry, looked up): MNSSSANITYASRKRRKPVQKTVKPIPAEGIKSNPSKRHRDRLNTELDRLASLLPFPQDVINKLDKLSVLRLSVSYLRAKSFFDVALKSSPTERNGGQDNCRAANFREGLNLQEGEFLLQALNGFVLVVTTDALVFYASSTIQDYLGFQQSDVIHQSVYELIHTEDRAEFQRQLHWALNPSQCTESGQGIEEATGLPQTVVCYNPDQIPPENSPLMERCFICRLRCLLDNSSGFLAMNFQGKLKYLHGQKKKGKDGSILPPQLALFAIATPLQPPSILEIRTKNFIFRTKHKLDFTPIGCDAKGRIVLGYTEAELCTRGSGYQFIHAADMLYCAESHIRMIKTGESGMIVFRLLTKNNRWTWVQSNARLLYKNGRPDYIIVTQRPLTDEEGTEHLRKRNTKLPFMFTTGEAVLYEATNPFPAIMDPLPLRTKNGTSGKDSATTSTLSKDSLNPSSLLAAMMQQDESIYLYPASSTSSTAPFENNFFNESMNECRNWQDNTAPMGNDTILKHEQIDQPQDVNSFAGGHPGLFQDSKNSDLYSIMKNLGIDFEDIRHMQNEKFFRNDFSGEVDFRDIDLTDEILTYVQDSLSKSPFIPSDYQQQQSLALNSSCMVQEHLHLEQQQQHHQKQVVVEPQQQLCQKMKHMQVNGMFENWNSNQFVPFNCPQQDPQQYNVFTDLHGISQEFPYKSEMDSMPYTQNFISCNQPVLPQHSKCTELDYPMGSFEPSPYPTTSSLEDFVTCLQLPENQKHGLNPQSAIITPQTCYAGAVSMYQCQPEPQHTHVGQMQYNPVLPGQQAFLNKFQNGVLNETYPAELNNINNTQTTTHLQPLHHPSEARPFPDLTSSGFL
MC4R ag barr = human MC4R agonism via beta-arrestin. P32245. AID 540308. U2OS MC4R beta-arrestin complementation, luminescence; percent of melanotan II response, DMSO zero. activation, % at 8.9 µM. 360,000 compounds, 0.98% hits;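 active = activation above a per-plate cutoff, the mean activation of sample wells on that plate plus 3 SD, cut at about 8% in these data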
m5-HT2A agonist = agonists of mouse serotonin 5-HT2A receptor (HTR2A); P35363; CHO-K1 mHTR2A beta-arrestin complementation, luminescence; percent of 30 µM serotonin response; activation, % at 7.6 µM; 360,000 compounds, 0.66% hits; AID 624169;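 active = activation above a run cutoff, the mean activation of all tested compounds plus 3 SD, cut at about 14% in these data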;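 also: 0% = plate median of compound wells and 100% = 30 µM serotonin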
AHR act confirm = human AHR activation, confirmation; shares compounds with AHR act; human cells, AHR-responsive luciferase reporter, luminescence; activation, % at 9 µM; 2,300 compounds, 87% hits; AID 2845; in the data active = activation above about 49%;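 also: HepG2 hepatoma cells carrying a DRE-driven firefly luciferase reporter; 0% = vehicle wells and 100% = reference agonist wells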
PXR counter = counter-screen for AHR activators: human PXR activators | shares compounds with AHR act | cell-based PXR reporter, luciferase luminescence | activation, % at 11.6 µM | 2,300 compounds, 88% hits; in the data active = activation above about 11%;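 also: human hepatoma DPX-2 cells expressing full-length human PXR; 0% = DMSO and 100% = reference agonist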
Active calls of the source: *; nt = no result given.

SMILES	MC4R antag cAMP	GAA850 FXN act	AHR act	MC4R ag barr	m5-HT2A agonist	AHR act confirm	PXR counter
CCOc1ccc2c(c1)c(N=O)c(O)n2C	-7.5	3.8	94.2*	-1.5	5.4	62.2*	10.3*
CCc1nc2oc3ccccc3c(=O)c2c(=O)n1-c1ccccc1	3.6	4.8	98.9*	-2.3	-2.7	117.9*	23.5*
C[C@H](CO)N1C[C@H](C)[C@@H](CN(C)Cc2ccc3cccnc3c2)OCc2cnnn2CCCC1=O	-0.6	-1.2	nt	2.1	5.6	nt	nt
N#CC(C#N)=C1C=CC=CN1/C(=C\c1ccco1)C(=O)c1ccc(Br)cc1	27.8	-16.1	188.7*	-3.8	5.2	180.4*	61.4*
COc1ccc(-c2cc(=O)c3cc(C)ccc3[nH]2)cc1	-2.8	3.2	34.8	-2.0	-5.3	nt	nt
O=c1c(Br)c(Br)cnn1-c1ccccc1	24.1	-9.5	nt	3.0	14.0	nt	nt
S=c1[nH]nc(-c2cc(-c3ccco3)[nH]n2)n1-c1ccccc1	9.7	0.1	88.4*	-0.9	4.1	96.4*	18.2*
c1ccc2c(c1)Cn1c-2nc2ccccc21	-1.2	3.7	-4.8	-0.9	-3.5	nt	nt
O=C(Nc1ccccc1C(=O)NCCc1ccccc1)c1ccco1	7.9	2.7	109.8*	-0.7	-1.2	101.9*	41.5*
Cc1ccc(NC(=O)C2OCCc3ccccc32)cc1 (stereo not given)	14.4	5.0	117.9*	-0.1	-0.7	103.5*	63.6*
O=C(NCc1ccco1)c1ccc(CS(=O)Cc2ccc(Cl)cc2)o1 (stereo not given)	6.8	-1.0	2.1	-2.3	-9.6	nt	nt
CCCNC(=O)C1(C)CCCN(C(=O)CN2C(=O)c3ccccc3C2=O)C1 (stereo not given)	2.7	0.8	nt	-2.4	0.0	nt	nt
CN1CCN(CCCNC(=O)c2cc3c(-c4ccc(Cl)cc4)nn(C)c3s2)CC1	5.9	0.9	97.8*	1.2	-1.2	101.7*	nt
Cc1ccc2nc(-c3cccc(NC(=O)c4ccco4)c3)[nH]c2c1	3.9	3.1	90.8*	-1.5	-1.2	91.8*	16.0*
O=C(COc1ccc(Br)cc1CNCCc1ccccc1)NCc1ccccc1	13.4	-5.6	113.7*	1.1	-9.8	89.8*	44.2*
Nc1ccn([C@@H]2O[C@H](CNCc3cnc(N4CCOCC4)s3)[C@@H](O)[C@H]2O)c(=O)n1	3.3	1.4	nt	-2.9	-1.1	nt	nt
CCCCOc1ccc(C(=O)N=c2sccn2C)cc1OC	-0.9	3.2	-10.7	-2.7	-7.1	nt	nt
CC(C)c1cc(Cn2c3ccccc3c(=O)n2C(C)Cn2cc(-c3ccccc3)nn2)on1 (stereo not given)	nt	nt	nt	nt	0.7	nt	nt
Cn1nnnc1SCC(=O)Nc1ccc2c(c1)OCO2	20.3	3.0	103.0*	-2.1	0.9	114.8*	16.5*
Oc1cccc(Oc2ncc(C(F)(F)F)cc2Cl)c1	-4.7	0.7	1.1	-0.7	-0.3	nt	nt
Cc1nc(NC(=O)C2CC2)sc1C(=O)Nc1ccc(Br)cc1	13.7	-0.7	102.7*	-2.4	2.9	103.9*	32.5*
Cc1ccc2[nH]c(-c3ccccc3)cc(=O)c2c1	-13.4	2.4	134.9*	0.5	-1.3	34.1	56.5*
Cc1ccc2c(c1)[nH]c1c(=O)n(CCN3CCCCC3)cnc12	-1.7	0.2	94.0*	-0.8	-3.1	105.4*	76.3*
Cc1noc(C)c1COc1ccccc1C(=O)NNC(=O)c1ccccc1F	2.7	1.1	91.8*	1.0	0.5	116.8*	72.6*
CC1(C2CC2)NC(=O)N(CC(=O)Nc2ccc(F)cc2F)C1=O (stereo not given)	-1.3	2.0	3.7	-3.2	5.2	nt	nt
SMILES	MC4R antag cAMP	GAA850 FXN act	AHR act	MC4R ag barr	m5-HT2A agonist	AHR act confirm	PXR counter
Cc1nc2c(OCc3ccc(C(F)(F)F)cc3)cccn2c1N(C)Cc1cccs1	25.7	-3.1	nt	-3.7	-0.2	nt	nt
CC(C)c1ccccc1NC(=O)CNCCOc1ccccc1F	8.2	-0.5	0.6	-0.5	-10.7	nt	nt
O=C(NCc1ccco1)C(Cc1ccccc1)N1C(=O)c2ccccc2C1=O (stereo not given)	26.6	-1.0	111.7*	2.9	-1.6	92.7*	66.1*
O=C(c1cccnc1)N1CCC(Oc2ccc(C(=O)N3CCCC(O)C3)cc2)CC1 (stereo not given)	0.1	3.5	-2.0	-3.2	-2.8	nt	nt
O=C(O)c1ccccc1NS(=O)(=O)c1ccc2c3c(cccc13)C(=O)N2	-3.7	1.8	4.0	0.4	0.6	nt	nt
O=C(Nc1nc2c(s1)CCc1ccccc1-2)c1cccs1	0.0	2.1	85.5*	3.1	-1.7	158.0*	19.7*
CCC1(c2ccc(F)cc2)NC(=O)N(CC(=O)Nc2cc(C)on2)C1=O (stereo not given)	-0.4	1.0	10.2	-3.0	-6.3	nt	nt
Cc1cc(SCC(=O)c2cccs2)nc2ccccc12	-6.9	0.8	98.7*	4.2	-2.8	103.3*	154.9*
Cc1c(C)c(C)c2[nH]c(-c3ccc4c(c3)OCO4)nc2c1C	8.6	3.3	101.5*	2.7	-4.8	102.1*	50.4*
COc1ccc(Nc2nccc(-c3ccc(C#N)cc3)n2)cc1	19.5	0.7	80.3*	1.5	-0.6	54.2*	16.0*
CCCc1nn(C)c(C(=O)Nc2cccc3ccccc23)c1Cl	12.7	1.3	92.9*	1.6	14.2	73.5*	nt
CCc1cccc2sc(NC(=O)C3CC3)nc12	-5.4	-0.9	91.0*	1.2	-4.4	118.6*	12.9*
CCCN(CCC)CCNC(=O)c1cc2c(=O)n(C)c3ccccc3c2n1C	-5.5	2.3	98.0*	1.3	4.6	91.0*	42.1*
COc1cc2[nH]c(-c3ccc(C)cc3)cc(=O)c2cc1OC	2.9	0.1	133.8*	-0.5	-15.6	78.0*	12.7*
CCOc1ccccc1NC(=O)CSc1nnc(CNC(=O)c2cc(OC)c(OC)c(OC)c2)o1	1.3	-0.2	0.5	1.4	-0.7	nt	nt
C=CCNc1ncnc2c1cnn2-c1ccc(C)cc1C	7.4	-1.0	6.3	-0.6	-1.2	nt	nt
COc1ccc(C(=O)N/N=C/c2ccc3cccc(OCc4ccccc4)c3n2)cc1	8.3	-0.6	80.7*	-1.4	-7.2	81.4*	21.7*
CC(NC(=O)c1ccc(C#N)cc1)C1CC2CCC1C2 (stereo not given)	6.4	0.9	-0.9	1.5	1.0	nt	nt
CN(C)Cc1c(-c2ccc(Cl)cc2)nc2ccc(Cl)cn12	9.1	1.6	133.1*	-1.3	2.3	109.4*	11.9*
Cn1c(-c2ccc(Br)o2)nc2cc(Br)ccc21	-1.0	6.5	116.3*	0.0	-8.2	125.5*	20.5*
Cc1nn(Cc2ccccc2Cl)c2sc(C(=O)Nc3nccs3)cc12	-6.3	0.7	101.7*	7.2	3.1	119.1*	98.6*
Cn1cc([C@]2(O)C(=O)Nc3ccc(OC(F)(F)F)cc32)c2ccccc21	nt	nt	nt	nt	2.7	nt	nt
Cc1ccccc1/C=C1\Oc2ccccc2C1=O	10.7	-0.2	98.8*	1.8	4.5	92.3*	98.0*
